Experiment [1] addresses T1, Vitamin D3 receptor (Homo sapiens) (UniProt P11473).
T1 sequence (whole entry): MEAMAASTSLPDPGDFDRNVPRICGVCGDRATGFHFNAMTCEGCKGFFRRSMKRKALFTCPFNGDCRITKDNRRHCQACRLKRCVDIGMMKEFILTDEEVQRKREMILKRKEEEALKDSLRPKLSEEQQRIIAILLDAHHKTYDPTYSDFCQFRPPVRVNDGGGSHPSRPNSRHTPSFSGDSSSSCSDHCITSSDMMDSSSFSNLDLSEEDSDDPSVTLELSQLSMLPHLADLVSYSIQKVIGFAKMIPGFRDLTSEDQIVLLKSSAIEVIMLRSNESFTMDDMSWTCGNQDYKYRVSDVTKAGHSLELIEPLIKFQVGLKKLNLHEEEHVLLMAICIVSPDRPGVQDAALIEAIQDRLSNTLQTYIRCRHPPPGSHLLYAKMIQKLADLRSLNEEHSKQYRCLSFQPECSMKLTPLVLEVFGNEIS
The experiment in a line: Activation of VDR in human PBMC cells assessed as increase in 25-hydroxyvitamin D-24-hydroxylase mRNA expression at 10 pM by RT-PCR. Type of experiment: cell-based. A digest of the protocol:
(§1)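 PBMCs were isolated from buffy coats on a Ficoll gradient. Agonists were freshly diluted in ethanol, with ethanol in the test conditions at no more than 0.00025%. RNA was DNase-treated to exclude genomic DNA. Transcripts were quantified by RT-PCR and normalized to the GAPDH signal.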

Experiment [2] has as its system PBMC. Briefly: Inhibition of LPS-induced IL12/23p40 production in human PBMC after 24 hrs by ELISA. It is filed as functional, cell-based. In general terms: ELISA stands for enzyme-linked immunosorbent assay.
Experiment [3] deals with T1, Vitamin D3 receptor (Homo sapiens). Briefly: Activation of VDR in human PBMC cells assessed as increase in 25-hydroxyvitamin D-24-hydroxylase mRNA expression at 100 pM by RT-PCR. Type of experiment: cell-based. A digest of the protocol: as §1
Experiment [4] deals with T2, Vitamin D3 receptor (Homo sapiens, UniProt P11473).
T2 sequence (P11473 whole entry): T1 sequence (whole entry)
Briefly: Activation of VDR in human THP1 cells assessed as increase in cathelicidin antimicrobial peptide mRNA expression by RT-PCR. Type of experiment: cell-based, THP-1.

The subject of experiment [5] is PBMC. Briefly: Inhibition of IFN-gamma production in human PBMC after 5 days by ELISA-based mixed lymphocyte reaction assay. It is filed as functional, cell-based. Particulars: 120 h.
Experiment [6] relates to PBMC. The experiment in a line: Inhibition of LPS-induced IL6 production in human PBMC after 24 hrs by ELISA. It is filed as functional, cell-based.
Experiment [7] addresses T2, Vitamin D3 receptor. The experiment in a line: Activation of VDR in human THP1 cells assessed as increase in 25-hydroxyvitamin D-24-hydroxylase mRNA expression by RT-PCR. It is filed as cell-based, THP-1.
The test system of the next experiment is Mus musculus. The experiment in a line: Induction of hypercalceimia in orally dosed C57BL/6 mouse administered daily for 4 days by colorimetric assay. Type of experiment: functional. A digest of the protocol: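 Eight-week-old female C57BL/6 mice, 3 per group, were given one oral dose daily for 4 days in miglyol, at 0.01 to 300 µg/kg. Serum was taken by tail bleed on day 5 and calcium measured colorimetrically.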

Experiment [8] concerns the target T1, Vitamin D3 receptor (Homo sapiens). The experiment in a line: Activation of VDR in human PBMC cells assessed as increase in cathelicidin antimicrobial peptide mRNA expression at 10 pM by RT-PCR. It is filed as cell-based. A digest of the protocol: as §1
The target is the same in experiment [9]. The experiment in a line: Activation of VDR in human PBMC cells assessed as increase in cathelicidin antimicrobial peptide mRNA expression at 100 pM by RT-PCR. Type of experiment: cell-based. A digest of the protocol: as §1
The test system of experiment [10] is PBMC. Briefly: Inhibition of LPS-induced TNFalpha production in human PBMC after 24 hrs by ELISA. It is filed as functional, cell-based.

Calls of active or inactive are those of the source. No cut-off for these calls is given here.

Take `C=C1/C(=C\C=C2/CCC[C@]3(C)C(C4(CCC(=O)C(C)(C)O)CC4)=CC[C@@H]23)C[C@@H](O)C[C@@H]1O`: the outcome in [1], in [3], in experiment [8] and in [9] was Active. Moreover, the values for the IC50 in the experiment with PBMC [2], with PBMC [5] and in the experiment with PBMC [6] were less than 0.001 nM, 0.025 nM and 3.5 nM, respectively. The 50% effective concentration (EC50) on Vitamin D3 receptor [4] and on Vitamin D3 receptor [7] was 0.69 nM each time. For the same compound, the MTD in the experiment on Mus musculus is 3 µg/kg.
Turning to `C=C1/C(=C\C=C2/CCC[C@]3(C)C(C4(CC#CC(O)(C(F)(F)F)C(F)(F)F)CC4)=CC[C@@H]23)C[C@@H](O)C[C@@H]1O`, the IC50 (commonly the midpoint of a concentration-inhibition curve) is 1 nM in the experiment with PBMC [10] and 0.045 nM in the experiment with PBMC [5].
In the same order, the values of `C=C1/C(=C\C=C2/CCC[C@]3(C)C(C4(CC#CC(C)(C)O)CC4)=CC[C@@H]23)C[C@@H](O)C[C@@H]1F` are greater than 100 nM and 0.016 nM.
In the case of `CC(C)(O)C#CCC1(C2=CC[C@H]3/C(=C/C=C4C[C@@H](O)C[C@H](O)C4)CCC[C@]23C)CC1`, the figures for the IC50 in the experiment with PBMC [10] and in the experiment on PBMC [5] were 0.001 nM and 0.025 nM, respectively.
For the compound `C=C1/C(=C\C=C2/CCC[C@]3(C)C(C4(CC#CC(C)(C)O)CC4)=CC[C@@H]23)C[C@@H](O)C[C@@H]1O`, the half-maximal inhibitory concentration (IC50) in the experiment on PBMC [10] worked out at 0.001 nM; with PBMC [5], 0.034 nM.
On the same counts, the results for `C=C1/C(=C\C=C2/CCC[C@]3(C)C(C4(C/C=C/C(O)(C(F)(F)F)C(F)(F)F)CC4)=CC[C@@H]23)C[C@@H](O)C[C@@H]1F` are greater than 100 nM and 0.065 nM.
Regarding `C=C1/C(=C\C=C2/CCC[C@]3(C)[C@@H]([C@H](C)CCCC(C)(C)O)CC[C@@H]23)C[C@@H](O)C[C@@H]1O` [CALCITRIOL], in the experiment on Mus musculus, the MTD is 0.3 µg/kg.
Take `C[C@]12CCC/C(=C\C=C3C[C@@H](O)C[C@H](O)C3)[C@@H]1CC=C2C1(CC#CC(O)(C(F)(F)F)C(F)(F)F)CC1`: the half-inhibitory concentration (IC50) in the experiment on PBMC [10] was greater than 100 nM; in the experiment on PBMC [5] it was 0.014 nM.
Take `C=C1/C(=C\C=C2/CCC[C@]3(C)C(C4(CCCC(C)(C)O)CC4)=CC[C@@H]23)C[C@@H](O)C[C@@H]1O`: the outcome in experiment [1], in experiment [3], in experiment [8] and in experiment [9] was Active. Also, the IC50 is less than 0.001 nM in the experiment on PBMC [2] and 3.2 nM in the experiment on PBMC [6]. The EC50 on Vitamin D3 receptor [4] and at Vitamin D3 receptor [7] was 0.68 nM in each case. Further, the MTD with Mus musculus is 1 µg/kg.
For `C[C@]12CCC/C(=C\C=C3C[C@@H](O)C[C@H](O)C3)[C@@H]1CC=C2C1(C/C=C/C(O)(C(F)(F)F)C(F)(F)F)CC1`, the concentration for half-maximal inhibition (IC50) in the experiment on PBMC [10] was greater than 100 nM; with PBMC [5], 0.012 nM.
Take `C=C1/C(=C\C=C2/CCC[C@]3(C)C(C4(C/C=C/C(O)(C(F)(F)F)C(F)(F)F)CC4)=CC[C@@H]23)C[C@@H](O)C[C@@H]1O`: the concentration for half-maximal inhibition (IC50) in the experiment with PBMC [10] was greater than 100 nM; in the experiment on PBMC [5], 0.04 nM.
